# Screens from PubChem BioAssay.
# aDG glyco up = increases alpha dystroglycan glycosylation. Pro5-aDG cells, alpha-DG glycosylation AlphaScreen (IIH6); 0% Pro5, 100% B10-LARGE cell signal. activation, % at 10 µM. hit rate 0.22% among 360,000. AID 624168;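 active means activation of at least 8% versus controls, or a plate z-score of at least 8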;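 further: Pro5 are CHO cells carrying HIG-tagged alpha-DG that lacks glycosylation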
# Jurkat NFkB inh = inhibitors of the PMA/ionomycin-induced NF-kB reporter in Jurkat cells; inhibition, % at 4 µM; PMA/ionomycin-induced NF-kB luciferase reporter, luminescence; hit rate 0.53% among 330,000; AID 435003; in the data active means inhibition above about 50%
# 697 NFkB inh = inhibitors of the PMA/ionomycin-induced NF-kB reporter in 697 B cells | 697 B-cell NF-kB luciferase reporter, 16 h | inhibition, % at 4 µM | hit rate 0.33% among 330,000 | AID 435022; in the data active means inhibition above about 35%
# NR2E3 ag-1 = agonists of human nuclear receptor NR2E3. Q9Y5X4. inhibition of corepressor binding, % at 4.78 µM. GST-NR2E3/biotin-RetCOR TR-FRET, 1536-well. hit rate 0.12% among 320,000;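 active means percent inhibition above the cutoff of mean plus 3 SD of all tested compounds, set per screening campaign, cut at about 20% in these data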
# Target sequence (Q9Y5X4 whole entry, looked up): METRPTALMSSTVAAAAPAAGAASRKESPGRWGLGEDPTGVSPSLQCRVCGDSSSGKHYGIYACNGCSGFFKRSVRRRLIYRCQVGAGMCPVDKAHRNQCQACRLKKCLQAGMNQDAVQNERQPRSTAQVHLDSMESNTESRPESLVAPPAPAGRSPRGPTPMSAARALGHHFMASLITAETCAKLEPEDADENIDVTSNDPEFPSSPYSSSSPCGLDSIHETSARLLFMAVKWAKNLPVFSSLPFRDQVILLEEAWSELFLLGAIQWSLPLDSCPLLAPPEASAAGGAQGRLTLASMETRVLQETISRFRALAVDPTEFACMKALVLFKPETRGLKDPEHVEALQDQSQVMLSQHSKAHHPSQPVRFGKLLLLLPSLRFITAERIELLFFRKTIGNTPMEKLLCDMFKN
#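 Format: 1536-well format; test system: GST-NR2E3 and biotin-RetCOR proteins; read-out basis: percent inhibition of TR-FRET ratio; timing: 5 h incubation at 4 °C; detection: time-resolved FRET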
# NR2E3 ag-2 = activates human NR2E3 receptor; inhibition of corepressor binding, % at 3.98 µM; Q9Y5X4; hit rate 0.35% among 360,000; CHO-S Gal4-NCOR/VP16-NR2E3 two-hybrid, luciferase;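 active means inhibition above the mean of all tested compounds plus 3 SD, cut at about 70% in these data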;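 further: higher means lower luciferase signal from less NR2E3 corepressor binding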
# MPTP inh = blocks calcium-induced mitochondrial swelling. isolated mouse mitochondria, Ca2+ swelling absorbance, 30 min. inhibition, % at 10 µM. hit rate 1.4% among 360,000;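 active means inhibition of 50% or more, scaled per plate between neutral and stimulator controls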
# MPTP counter = membrane potential counter-screen of mitochondrial pore inhibitors. isolated mitochondria, Rhodamine 123 fluorescence. inhibition, % at 10 µM. hit rate 78% among 5,000. shares compounds with MPTP inh; in the data active means inhibition above about 22%
# MPTP swell DR = dose response confirmation of mitochondrial permeability transition pore inhibitors; shares compounds with MPTP inh; IC50, µM; hit rate 58% among 780; isolated mitochondria swelling, absorbance; in the data active means IC50 below about 20 µM
# MPTP counter DR = counter-screen for mitochondrial permeability transition pore inhibitors, dose response; shares compounds with MPTP inh; isolated mitochondria counterscreen, fluorescence read-out; IC50, µM; hit rate 49% among 780; AID 651564; in the data active means IC50 below about 80 µM
# aDG glyco conf = confirmation of alpha dystroglycan glycosylation activators. shares compounds with aDG glyco up. Pro5-aDG cells, alpha-DG glycosylation, IIH6 AlphaLISA; scaled to LARGE-overexpressing B10 cells as 100%. activation, % at 10 µM (by protocol). hit rate 17% among 600;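 active means activation of at least 7% in one or more replicates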;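 further: cells exposed to compound for two days before detection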
# Hits are given with their value; . = inactive; / = no result given. Only some compounds are listed: those with a hit (about 2.4% of all), similar ones and a draw of the others.
SMILES,aDG glyco up,Jurkat NFkB inh,697 NFkB inh,NR2E3 ag-1,NR2E3 ag-2,MPTP inh,MPTP counter,others
CN1C(=O)C(=Cc2ccccc2OCc2ccccc2Cl)C(=O)N(C)C1=O,.,.,.,.,.,61,44,
CCOC(=O)C(O)(c1ccc(NC(=S)NC(=O)c2ccc(Cl)cc2Cl)c(C)c1)C(F)(F)F (stereo not drawn),.,.,.,.,.,87,90,
CCC1CN1P1(=O)OCC(C)([N+](=O)[O-])CO1 (stereo not drawn),.,/,/,/,.,.,/,
CCOP(=O)(Cc1cc(C#N)oc1C)OCC,.,.,.,.,.,.,/,
CCN1CCC2(CC1)NC(=O)c1ccccc1O2,.,.,.,.,.,.,/,
CN1CCN(c2nc([N+](=O)[O-])nn2C)CC1,25,.,.,.,.,.,/,aDG glyco conf=.
COc1cc(OC)c(OC)cc1/C=C1/C(=O)NC(=O)N(Cc2ccccc2)C1=O,.,.,.,.,.,60,37,
Cc1ccc(CN2CCCC(C(=O)c3sccc3C)C2)o1 (stereo not drawn),.,.,.,.,.,.,/,
O=C1NCN(c2ccccc2)C12CCN(C(c1cc3ccccc3o1)c1nnnn1C1CCCCC1)CC2 (stereo not drawn),8.4,/,/,/,.,.,/,aDG glyco conf=.
C[C@@H]1CN([C@H](C)CO)C(=O)CCCn2nncc2CO[C@@H]1CN(C)C(=O)Oc1ccccc1,.,/,/,/,.,.,/,
Cc1ccccc1-n1c(C)nc2sccc2c1=O,.,.,.,.,.,.,/,
CN1C(=O)C(=Cc2ccccc2OCc2ccc(C(=O)O)cc2)C(=O)N(C)C1=O,.,.,.,.,.,.,/,
CCCc1nc2ccc(Br)cc2c(=O)n1-c1ccc([N+](=O)[O-])c(C(F)(F)F)c1,.,.,.,.,.,94,79,
CN(C)c1ccc(/C=C/C=C/c2sc3ccccc3[n+]2C)cc1,.,.,.,.,.,57,65,
ClC(Cl)=C(c1ccc(Cl)cc1)c1ccc(Cl)cc1,.,.,.,.,.,77,.,MPTP swell DR=.;MPTP counter DR=78
O=C(c1cc(C(=O)NCc2ccccc2)c(=O)n(Cc2ccccc2)c1)c1cc(Br)ccc1O,.,.,.,.,.,84,72,
CCOC(=O)C(O)(c1ccc(NC(=S)NC(=O)c2ccc(Cl)cc2Cl)cc1)C(F)(F)F (stereo not drawn),.,.,.,.,.,.,/,
C[n+]1c(-c2ccccc2)sc2ccccc21,.,.,.,.,.,.,/,
COC(=O)CC1=C(C(=O)OC)C2(C(=O)N(C)c3ccccc32)C(C#N)=C(N)O1 (stereo not drawn),.,.,.,.,.,.,/,
S=C(c1ccc(Cl)cc1)N1CCOCC1,.,.,.,.,.,.,/,
Cc1cc(O)c2c(c1)C(=O)C13C(=C2O)C(=O)[C@H]2[C@@H](O)[C@@H]1[C@H]1[C@H](O)[C@@H]3C(=O)C3=C(O)c4c(O)cc(C)cc4C(=O)C312 (stereo partly drawn),.,.,.,.,102,87,.,
CCCCCSc1cc(OC)c(CCNC)cc1OC,.,.,.,.,.,86,.,MPTP swell DR=5.3;MPTP counter DR=.
CCN1CCN(c2nc([N+](=O)[O-])nn2C)CC1,.,.,.,.,.,.,/,
Clc1ccc(C(c2ccccc2)c2ncc[nH]2)cc1 (stereo not drawn),.,.,.,.,.,.,/,
COC(=O)C(O)(c1ccc(NC(=S)NC(=O)c2ccc(Cl)cc2Cl)cc1)C(F)(F)F (stereo not drawn),.,.,.,.,.,.,/,
COC(=O)C(O)(c1ccc(NC(=S)NC(=O)c2ccc(Cl)cc2Cl)c(C)c1)C(F)(F)F (stereo not drawn),.,.,.,.,.,86,86,
O=C1C2CCCN2C(c2ccc(Cl)c(Cl)c2)N1c1ccccn1 (stereo not drawn),7.0,.,.,.,.,.,/,aDG glyco conf=.
CCN1C(=O)NC(=O)/C(=C/c2cc(C)n(-c3sc(C)c(C)c3C#N)c2C)C1=O,.,.,.,.,.,57,35,
CCCCOc1ccc(CCN)cc1Cl,.,.,.,.,.,92,.,MPTP swell DR=6.6;MPTP counter DR=.
